Consider one molecule from ChEMBL document CHEMBL4622923, “Discovery of 4-Phenylpiperidine-2-Carboxamide Analogues as Serotonin 5-HT2C Receptor-Positive Allosteric Modulators with Enhanced Drug-like Properties” (J Med Chem, 2020).

Series [1] can be described thus: Volume of distribution at steady state in Sprague-Dawley rat at 10 mg/kg, iv. The class given is ADME, organism-based. The conditions noted are these: in vivo. The method in brief:
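Male Sprague-Dawley rats, 200–250 g, n = 3/group, randomly assigned; dosed 10 mg/kg iv or 20 mg/kg po in 10% DMSO:90% HP-β-CD. Retro-orbital blood sampled predose and 0.08 (iv only), 0.25, 0.5, 1, 2, 4, 8, 24 h. Noncompartmental analysis; Cmax read directly from plasma concentration–time plot; mean ± SEM.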

Series [2] relates to Rattus norvegicus. Description: In vivo agonist activity at 5HT2CR in Sprague-Dawley rat assessed as increase in number of rat choosing drug associated lever at 0.5 to 5 mg/kg, ip treated 30 mins prior to test by drug discrimination test. In kind it is organism-based. The conditions noted are these: 0.5 h. A digest of the protocol: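 Male Sprague-Dawley rats (n = 13), water-restricted, trained to discriminate WAY163909 (0.75 mg/kg ip, 15 min pretreatment) from saline in a two-lever FR20 water-reinforced task. Test compound given ip at 0.5, 1.0, 2.0 and 5.0 mg/kg, 30 min before a 15 min test. Read-out is the percentage of rats selecting the WAY163909 lever; response rate is also recorded.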

The target of series [3] is 5-hydroxytryptamine receptor 5A (Homo sapiens) (UniProt P47898). Description: Displacement of [3H]-LSD from human 5HT5A expressed in Flp-In-CHO cell membranes at 10 uM incubated for 90 mins under dark condition by scintillation counting analysis relative to control. (Displacement assays read how much labelled ligand stays bound in the presence of the test substance.)
The target of series [4] is T1, 5-hydroxytryptamine receptor 2C (Homo sapiens, UniProt P28335).
T1 sequence (P28335 whole entry): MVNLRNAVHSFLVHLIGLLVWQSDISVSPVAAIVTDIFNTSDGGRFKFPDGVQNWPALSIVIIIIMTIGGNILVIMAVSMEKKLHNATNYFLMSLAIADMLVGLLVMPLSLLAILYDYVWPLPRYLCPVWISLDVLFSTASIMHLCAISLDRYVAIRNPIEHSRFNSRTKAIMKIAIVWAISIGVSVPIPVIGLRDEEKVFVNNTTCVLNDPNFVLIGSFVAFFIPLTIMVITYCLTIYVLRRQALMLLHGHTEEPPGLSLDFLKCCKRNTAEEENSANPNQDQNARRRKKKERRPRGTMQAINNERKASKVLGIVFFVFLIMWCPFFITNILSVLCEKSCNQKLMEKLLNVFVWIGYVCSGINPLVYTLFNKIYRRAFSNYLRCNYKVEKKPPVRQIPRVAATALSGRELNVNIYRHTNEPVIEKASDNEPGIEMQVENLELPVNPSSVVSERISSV
Kind of series: Agonist activity at human 5HT2CR expressed in CHO cells assessed as increase in intracellular calcium release at 1 nM incubated for 15 mins measured at 1 secs interval for 120 secs by calcium 4 dye based FLIPR assay relative to 5-HT. The class given is cell-based. The conditions noted are these: 0.001 µM. The method in brief:
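h5-HT2CR (unedited INI isoform) stably expressed in CHO cells; cells plated ~24 h, serum-free medium 3 h, then Calcium 4 dye with 2.5 mM probenecid in Ca/Mg-free HBSS pH 7.4 for 60 min at 37°C plus 15 min at room temperature. Compound given alone, read for 15 min before 5-HT. Peak fluorescence is expressed relative to the 5-HT Emax. 4-6 biological replicates, each in triplicate.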

A short description of series [5]: AUC (0 to infinity) in Sprague-Dawley rat at 20 mg/kg, po. In kind it is ADME, organism-based. Details: dose 20 mg/kg, time infinity, route oral; call rule not given here. The conditions noted are these: in vivo.
Series [6] deals with Mu-type opioid receptor (Homo sapiens) (UniProt P35372). Kind of series: Displacement of [3H]-DAMGO from human mu opioid receptor stably expressed in HEK cell membranes at 10 uM incubated for 90 mins under dark condition by scintillation counting analysis relative to control.
In series [7] the target is 5-hydroxytryptamine receptor 6 (Homo sapiens) (UniProt P50406). Kind of series: Displacement of [3H]-LSD from human 5HT6 stably expressed in HEK cell membranes at 10 uM incubated for 90 mins under dark condition by scintillation counting analysis relative to control.
Series [8] deals with D(2) dopamine receptor (Homo sapiens) (UniProt P14416). Description: Displacement of [3H]-N-methylspiperone from human dopamine D2 receptor at 10 uM incubated for 90 mins under dark condition by scintillation counting analysis relative to control.
In series [9] the target is 5-hydroxytryptamine receptor 7 (Homo sapiens) (UniProt P34969). Description: Displacement of [3H]-LSD from human 5HT7A stably expressed in HEK cell membranes at 10 uM incubated for 90 mins under dark condition by scintillation counting analysis relative to control.
A short description of series [10]: Ratio of drug level in brain to plasma in Sprague-Dawley rat at 10 mg/kg, iv after 0.25 hrs. In kind it is ADME, organism-based. A digest of the protocol:
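Male Sprague-Dawley rats, n = 3/group, given 10 mg/kg iv in 10% DMSO:90% HP-β-CD. Brain and plasma collected at 0.25 and 1 h after dosing. Brain concentration (ng/g) divided by plasma concentration (ng/mL); mean ± SEM.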

Series [11] deals with D(1B) dopamine receptor (Homo sapiens) (UniProt P21918). Kind of series: Displacement of [3H]-SCH23390 from human dopamine D5 receptor expressed in HEKT cell membranes at 10 uM incubated for 90 mins under dark condition by scintillation counting analysis relative to control.
The target in series [12] is Alpha-1D adrenergic receptor (Homo sapiens) (UniProt P25100). Description: Displacement of [3H]-prazosin from human adrenergic alpha1D receptor at 10 uM incubated for 90 mins under dark condition by scintillation counting analysis relative to control.
Series [13] is described as follows: Apparent permeability across basolateral to apical side in MDCK-MDR1 cells. The conditions noted are these: dog. In kind it is ADME, cell-based, Canis lupus familiaris.
The nature of series [14]: Half life in Sprague-Dawley rat at 20 mg/kg, po. The class given is ADME, organism-based. The conditions noted are these: in vivo. A digest of the protocol:
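Male Sprague-Dawley rats (200–250 g, n = 3/group) dosed orally at 20 mg/kg in 10% DMSO:90% HP-β-CD. Retro-orbital blood sampled at 0.25, 0.5, 1, 2, 4, 8 and 24 h post-dose; plasma analysed externally. Noncompartmental analysis: λ from least-squares terminal log-linear slope, t1/2 = 0.693/λ; mean ± SEM.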

Series [15] addresses 5-hydroxytryptamine receptor 1B (Homo sapiens) (UniProt P28222). Description: Displacement of [3H]-GR125743 from human 5HT1B stably expressed in HEK cell membranes at 10 uM incubated for 90 mins under dark condition by scintillation counting analysis relative to control.
The nature of series [16]: Fraction unbound in rat plasma. In kind it is ADME, cell-free. A digest of the protocol:
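Free fraction measured in rat plasma.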

Series [17] concerns the target 5-HT2A receptor (Homo sapiens, UniProt P28223). Kind of series: Positive allosteric modulation of human 5HT2AR expressed in CHO cells assessed as increase in 5-HT induced intracellular calcium release at 1 nM preincubated for 15 mins followed by 5-HT addition and measured at 1 secs interval for 360 secs by calcium 4 dye based FLIPR assay relative to 5-HT. In kind it is cell-based. The conditions noted are these: CHO cells expressing human 5HT2AR. A digest of the protocol: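 CHO cells stably expressing human 5-HT2AR, serum-starved 3 h, then loaded with Calcium 4 dye plus 2.5 mM probenecid in HBSS (no Ca/Mg, pH 7.4) for 60 min at 37°C and 15 min at room temperature. Test compound added 15 min before 5-HT (10 pM-10 μM). FLIPR fluorescence read every 1 s for 360 s after 5-HT. Emax from 4-parameter fit, normalized to 5-HT maximum.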
For orientation: Calcium assays in cells follow changes in intracellular calcium, usually with a dye or a luminescent sensor.

A short description of series [18]: Apparent permeability across apical to basolateral side in MDCK-MDR1 cells. The class given is ADME, cell-based, Canis lupus familiaris. The conditions noted are these: dog.

Chain of 5-hydroxytryptamine receptor 5A (Homo sapiens) (P47898 whole entry): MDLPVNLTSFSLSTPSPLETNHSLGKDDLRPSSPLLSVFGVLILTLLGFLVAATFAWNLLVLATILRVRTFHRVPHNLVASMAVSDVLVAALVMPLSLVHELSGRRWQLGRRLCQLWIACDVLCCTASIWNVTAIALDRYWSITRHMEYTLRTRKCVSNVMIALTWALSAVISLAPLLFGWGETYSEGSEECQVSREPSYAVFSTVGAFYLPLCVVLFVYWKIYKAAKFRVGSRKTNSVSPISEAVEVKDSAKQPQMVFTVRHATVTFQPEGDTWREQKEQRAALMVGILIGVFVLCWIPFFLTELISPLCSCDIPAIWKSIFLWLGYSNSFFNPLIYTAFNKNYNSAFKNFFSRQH
Chain of D(2) dopamine receptor (Homo sapiens) (P14416 whole entry): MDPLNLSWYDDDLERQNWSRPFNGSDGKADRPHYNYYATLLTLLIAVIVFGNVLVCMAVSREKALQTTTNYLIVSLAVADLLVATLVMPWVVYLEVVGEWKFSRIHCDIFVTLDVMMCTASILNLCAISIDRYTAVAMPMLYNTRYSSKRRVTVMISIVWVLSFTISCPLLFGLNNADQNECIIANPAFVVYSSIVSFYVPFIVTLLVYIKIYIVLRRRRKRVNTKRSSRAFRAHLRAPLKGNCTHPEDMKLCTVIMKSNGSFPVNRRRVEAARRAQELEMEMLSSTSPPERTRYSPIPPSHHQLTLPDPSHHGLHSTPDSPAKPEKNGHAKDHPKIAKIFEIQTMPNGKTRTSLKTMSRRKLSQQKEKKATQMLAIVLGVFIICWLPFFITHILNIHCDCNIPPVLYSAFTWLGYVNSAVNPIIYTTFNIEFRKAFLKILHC
Chain of 5-hydroxytryptamine receptor 6 (Homo sapiens) (P50406 whole entry): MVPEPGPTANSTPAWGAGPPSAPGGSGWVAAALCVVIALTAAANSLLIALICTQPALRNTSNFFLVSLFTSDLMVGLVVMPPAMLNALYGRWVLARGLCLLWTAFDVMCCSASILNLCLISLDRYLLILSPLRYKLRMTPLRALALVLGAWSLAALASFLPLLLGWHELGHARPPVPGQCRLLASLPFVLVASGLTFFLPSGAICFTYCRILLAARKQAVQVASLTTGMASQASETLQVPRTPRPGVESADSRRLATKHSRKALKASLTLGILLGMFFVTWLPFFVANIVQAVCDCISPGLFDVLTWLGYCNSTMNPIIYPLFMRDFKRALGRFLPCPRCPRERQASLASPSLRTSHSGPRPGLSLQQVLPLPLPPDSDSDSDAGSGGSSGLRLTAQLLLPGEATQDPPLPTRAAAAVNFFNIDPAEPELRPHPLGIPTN
Chain of Mu-type opioid receptor (Homo sapiens) (P35372 whole entry): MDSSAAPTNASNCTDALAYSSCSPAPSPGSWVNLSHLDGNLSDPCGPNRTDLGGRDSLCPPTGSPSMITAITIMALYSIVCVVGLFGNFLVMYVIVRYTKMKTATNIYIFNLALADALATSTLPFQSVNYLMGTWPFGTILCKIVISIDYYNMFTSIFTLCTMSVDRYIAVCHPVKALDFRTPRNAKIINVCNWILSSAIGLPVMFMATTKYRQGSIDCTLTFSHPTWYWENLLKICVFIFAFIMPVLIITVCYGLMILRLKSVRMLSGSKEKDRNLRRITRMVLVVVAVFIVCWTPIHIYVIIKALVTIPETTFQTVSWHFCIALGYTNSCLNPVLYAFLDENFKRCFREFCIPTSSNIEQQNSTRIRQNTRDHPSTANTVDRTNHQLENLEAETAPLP
Chain of 5-HT2A receptor (P28223 whole entry): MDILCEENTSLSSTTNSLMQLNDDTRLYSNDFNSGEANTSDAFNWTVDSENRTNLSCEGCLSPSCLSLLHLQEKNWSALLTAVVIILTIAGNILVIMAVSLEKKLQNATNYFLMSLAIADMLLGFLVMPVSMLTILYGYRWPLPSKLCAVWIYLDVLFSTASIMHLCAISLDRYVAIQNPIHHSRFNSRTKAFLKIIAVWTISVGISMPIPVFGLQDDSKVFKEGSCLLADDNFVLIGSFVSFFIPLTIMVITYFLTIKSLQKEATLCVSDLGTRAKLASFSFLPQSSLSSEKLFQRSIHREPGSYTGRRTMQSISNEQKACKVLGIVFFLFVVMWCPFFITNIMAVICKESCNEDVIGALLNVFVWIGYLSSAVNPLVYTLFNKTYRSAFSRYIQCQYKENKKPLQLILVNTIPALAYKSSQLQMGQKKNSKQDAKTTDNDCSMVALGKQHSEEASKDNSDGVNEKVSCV
Chain of D(1B) dopamine receptor (Homo sapiens) (P21918 whole entry): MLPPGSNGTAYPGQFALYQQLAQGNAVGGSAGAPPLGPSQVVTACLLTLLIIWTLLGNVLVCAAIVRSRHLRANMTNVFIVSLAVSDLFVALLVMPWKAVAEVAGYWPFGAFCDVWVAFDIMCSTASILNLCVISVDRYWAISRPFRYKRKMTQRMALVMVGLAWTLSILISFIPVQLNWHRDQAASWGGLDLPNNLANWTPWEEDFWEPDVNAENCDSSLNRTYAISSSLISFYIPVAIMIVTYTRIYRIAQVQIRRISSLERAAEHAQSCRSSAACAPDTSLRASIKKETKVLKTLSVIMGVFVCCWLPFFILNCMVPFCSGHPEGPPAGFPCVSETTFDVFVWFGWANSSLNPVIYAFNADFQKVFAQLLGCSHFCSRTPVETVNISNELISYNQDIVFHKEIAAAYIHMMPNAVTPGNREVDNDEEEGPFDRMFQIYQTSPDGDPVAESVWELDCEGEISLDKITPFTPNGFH
Chain of 5-hydroxytryptamine receptor 1B (Homo sapiens) (P28222 whole entry): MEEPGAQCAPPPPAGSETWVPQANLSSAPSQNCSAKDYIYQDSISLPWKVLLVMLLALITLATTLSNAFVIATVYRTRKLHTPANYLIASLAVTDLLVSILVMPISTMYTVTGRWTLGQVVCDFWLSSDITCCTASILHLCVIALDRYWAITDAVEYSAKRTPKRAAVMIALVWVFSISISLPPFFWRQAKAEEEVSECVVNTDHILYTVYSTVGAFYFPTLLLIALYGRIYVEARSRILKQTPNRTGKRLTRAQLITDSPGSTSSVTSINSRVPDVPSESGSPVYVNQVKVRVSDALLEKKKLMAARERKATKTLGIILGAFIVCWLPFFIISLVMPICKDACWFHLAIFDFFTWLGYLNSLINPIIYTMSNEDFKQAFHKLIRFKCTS
Chain of Alpha-1D adrenergic receptor (Homo sapiens) (P25100 whole entry): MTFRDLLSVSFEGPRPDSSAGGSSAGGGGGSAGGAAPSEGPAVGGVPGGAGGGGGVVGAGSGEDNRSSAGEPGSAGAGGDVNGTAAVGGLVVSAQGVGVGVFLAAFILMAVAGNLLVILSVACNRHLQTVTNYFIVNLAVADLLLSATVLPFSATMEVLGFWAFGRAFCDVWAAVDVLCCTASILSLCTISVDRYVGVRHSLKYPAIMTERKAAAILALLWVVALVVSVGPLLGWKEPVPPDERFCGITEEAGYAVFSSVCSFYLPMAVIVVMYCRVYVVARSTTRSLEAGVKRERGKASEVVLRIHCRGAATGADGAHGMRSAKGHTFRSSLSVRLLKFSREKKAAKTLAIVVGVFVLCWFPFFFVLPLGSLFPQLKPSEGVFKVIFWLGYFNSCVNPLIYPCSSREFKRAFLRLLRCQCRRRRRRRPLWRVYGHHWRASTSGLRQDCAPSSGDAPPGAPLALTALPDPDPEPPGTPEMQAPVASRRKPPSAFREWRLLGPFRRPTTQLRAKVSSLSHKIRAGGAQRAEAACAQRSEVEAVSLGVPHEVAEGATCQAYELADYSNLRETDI
Chain of 5-hydroxytryptamine receptor 7 (Homo sapiens) (P34969 whole entry): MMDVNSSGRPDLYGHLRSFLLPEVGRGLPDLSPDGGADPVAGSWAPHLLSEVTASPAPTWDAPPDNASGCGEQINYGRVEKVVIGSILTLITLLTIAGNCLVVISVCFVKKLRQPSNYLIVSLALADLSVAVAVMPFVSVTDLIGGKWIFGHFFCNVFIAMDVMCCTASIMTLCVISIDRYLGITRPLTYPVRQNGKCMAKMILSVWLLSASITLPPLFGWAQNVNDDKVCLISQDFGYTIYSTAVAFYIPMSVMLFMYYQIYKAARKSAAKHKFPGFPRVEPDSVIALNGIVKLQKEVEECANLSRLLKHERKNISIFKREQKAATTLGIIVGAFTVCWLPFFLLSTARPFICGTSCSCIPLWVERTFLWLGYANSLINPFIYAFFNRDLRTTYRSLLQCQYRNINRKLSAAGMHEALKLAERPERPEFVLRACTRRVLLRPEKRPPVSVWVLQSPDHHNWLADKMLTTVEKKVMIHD

The molecule `O=C(NC[C@H](O)CO)[C@@H]1C[C@H](c2ccccc2)CCN1` (mixture of isomers) returned a Vdss in series [1] of 5.4 L/kg. In addition, the results for the Activity result in [2] and in series [4] were “Non-Toxic” and “Not Active”, respectively. The inhibition is -4.3% in series [3]; 23.3% in [6]; 2.5% in series [7]; 7.5% in [8]; 2.2% in [9]; 9.4% in series [11]. The inhibition in series [12] is -4.8%; in [15], 12.3%. In series [5], this molecule came in with an AUC of 2244.7 ng·h/mL. The BPR in series [10] was found to be 0.07. The Papp in [13] was 1.3 ×10⁻⁶ cm/s; in [18], 0.04 ×10⁻⁶ cm/s. Also, the t1/2 in series [14] turned out to be 4.4 h. The Fu in series [16] stood at 66%. For the same molecule, in series [17], the Emax at 0.1 h, 0.001 µM was determined as 103%.

One may read the Vdss as the apparent volume that relates the amount in the body to the concentration in plasma or blood. Read a high Vdss as wide distribution into tissue. Broadly, the inhibition is the change of the read-out against control, counted positive when it falls. For orientation: AUC means the area under the concentration-time curve, a measure of exposure. Low readings indicate low exposure, high ones high exposure. As usually defined, the Papp is the rate of passage across a membrane or cell layer, normalised by area and donor concentration. What is called Emax is the maximal effect, on the per cent scale that the assay sets.
